Assay results published in ChEMBL document CHEMBL1128288, “7-Azetidinylquinolones as antibacterial agents. 3. Synthesis, properties and structure-activity relationships of the stereoisomers containing a 7-(3-amino-2-methyl-1-azetidinyl) moiety” (J Med Chem, 1995).
Converted amounts (≈) assume the structure as drawn.

Assays:
Bacillus cereus = assay: In vitro antibacterial activity measured as minimum inhibitory concentration was evaluated on Bacillus cereus ATCC 11778 (Bc).; type: functional
In short: (§1)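 Serial 2-fold agar dilution in Mueller Hinton medium, run side by side with reference quinolones. Inoculum 10^5 cfu/mL; compound range 0.007–16 µg/mL.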

Bacillus subtilis = assay: In vitro antibacterial activity measured as minimum inhibitory concentration was evaluated on Bacillus subtilis ATCC 6633(Bs).; type: functional; in short: as §1
Enterobacter cloacae = assay: In vitro antibacterial activity measured as minimum inhibitory concentration, was evaluated on Enterobacter cloacae ATCC 23355 (Ecl).; type: functional
Klebsiella pneumoniae = assay: In vitro antibacterial activity measured as minimum inhibitory concentration was evaluated on klebsiella pneumoniae ATCC 10031 (Kp).; type: functional
In short: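 Serial 2-fold agar dilution in Mueller Hinton medium, run side by side with reference quinolones.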

Pseudomonas aeruginosa [1] = assay: In vivo efficacy as ED50 against Pseudomonas aeruginosa HS-116 by oral administration in mice.; type: functional
In short: (§2)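 Mice, 4 groups of 10, infected intraperitoneally with slightly more than the LD100 of the organism. A single oral dose was given immediately after infection, with four doses (one per group) chosen from in vitro activity. Survival was scored after one week. ED50 (total dose, mg/kg, protecting 50%) was interpolated among group survival rates.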

Staphylococcus aureus [2] = assay: In vivo efficacy as ED50 against Staphylococcus aureus HS-93 by oral administration in mice.; type: functional; in short: as §2
Escherichia coli [3] = assay: In vivo efficacy as ED50 against Escherichia coli HM-42 by oral administration in mice.; type: functional; in short: as §2
Proteus vulgaris = assay: In vitro antibacterial activity measured as minimum inhibitory concentration was evaluated on proteus vulgaris ATCC 8427 (Pv).; type: functional; in short: as §1
Pseudomonas aeruginosa [4] = assay: In vitro antibacterial activity measured as minimum inhibitory concentration was evaluated on Pseudomonas aeruginosa ATCC 10145 (Pa).; type: functional; in short: as §1
Staphylococcus aureus [5] = assay: In vitro antibacterial activity measured as minimum inhibitory concentration was evaluated on Staphylococcus aureus ATCC 25178 (Sa).; type: functional; in short: as §1
[6] = system: Staphylococcus epidermidis; assay: In vitro antibacterial activity measured as minimum inhibitory concentration was evaluated on Staphylococcus epidermidis ATCC 155-1 (Se).; type: functional; in short: as §1
Enterococcus faecalis = assay: In vitro antibacterial activity measured as minimum inhibitory concentration was evaluated on Streptococcus faecalis ATCC 10541 (Sf).; type: functional; in short: as §1
Escherichia coli [7] = assay: In vitro antibacterial activity measured as minimum inhibitory concentration, was evaluated on Escherichia coli ATCC 23559(Ec).; type: functional; in short: as §1
Morganella morganii = assay: In vitro antibacterial activity measured as minimum inhibitory concentration was evaluated on morganella morganii ATCC 8019 (Mm).; type: functional; in short: as §1
[8] = mouse, in vivo, po, 50 mg/kg
[9] = Bacillus cereus, ATCC 11778, read-out: MIC
[10] = Bacillus subtilis, ATCC 6633, read-out: MIC
[11] = Enterobacter cloacae, ATCC 23355, read-out: MIC
[12] = Klebsiella pneumoniae, ATCC 10031, read-out: MIC
[13] = Pseudomonas aeruginosa, po, read-out: ED50
[14] = Staphylococcus aureus, po, read-out: ED50
[15] = Escherichia coli, po, read-out: ED50
[16] = Proteus vulgaris, ATCC 8427, read-out: MIC
[17] = Pseudomonas aeruginosa, ATCC 10145, read-out: MIC
[18] = Staphylococcus aureus, ATCC 25178, read-out: MIC
[19] = Staphylococcus epidermidis, ATCC 155-1, read-out: MIC
[20] = Enterococcus faecalis, ATCC 10541, read-out: MIC
[21] = Escherichia coli, ATCC 23559, read-out: MIC
[22] = Morganella morganii, ATCC 8019, read-out: MIC

SMILES | MIC (Bacillus cereus; [9]) [µg/mL] | MIC (Bacillus subtilis; [10]) [µg/mL] | MIC (Enterobacter cloacae; [11]) [µg/mL] | MIC (Klebsiella pneumoniae; [12]) [µg/mL] | MIC (Proteus vulgaris; [16]) [µg/mL] | MIC (Pseudomonas aeruginosa [4]; [17]) [µg/mL] | MIC (Staphylococcus aureus [5]; [18]) [µg/mL] | MIC [6, 19] [µg/mL] | MIC (Enterococcus faecalis; [20]) [µg/mL] | MIC (Escherichia coli [7]; [21]) [µg/mL] | MIC (Morganella morganii; [22]) [µg/mL] | AUC [8] [ng·h/mL] | ED50 (Pseudomonas aeruginosa [1]; [13]) [mg/kg] | ED50 (Staphylococcus aureus [2]; [14]) [mg/kg] | ED50 (Escherichia coli [3]; [15]) [mg/kg] | further results
C[C@H]1COc2c(N3CC(C)(N)C3)c(F)cc3c(=O)c(C(=O)O)cn1c23 | 0.25 (≈ 0.72 µM) | 0.015 (≈ 0.0432 µM) | 0.015 (≈ 0.0432 µM) | 0.015 (≈ 0.0432 µM) | 0.25 (≈ 0.72 µM) | 0.5 (≈ 1.44 µM) | 0.25 (≈ 0.72 µM) | 0.12 (≈ 0.345 µM) | 0.5 (≈ 1.44 µM) | 0.015 (≈ 0.0432 µM) | 0.015 (≈ 0.0432 µM) | 8500 | 121 | 19.1 | 6.7 | 
C[C@@H]1[C@@H](N)CN1c1c(F)cc2c(=O)c(C(=O)O)cn(-c3ccc(F)cc3)c2c1F | 0.12 (≈ 0.298 µM) | 0.06 (≈ 0.149 µM) | 0.015 (≈ 0.0372 µM) | 0.015 (≈ 0.0372 µM) | 0.25 (≈ 0.62 µM) | 0.5 (≈ 1.24 µM) | 0.12 (≈ 0.298 µM) | 0.25 (≈ 0.62 µM) | 1 (≈ 2.48 µM) | 0.06 (≈ 0.149 µM) | 0.12 (≈ 0.298 µM) | 40900 | 53 | 4.8 | 2.1 | 
C[C@H]1[C@H](N)CN1c1c(F)cc2c(=O)c(C(=O)O)cn(C3CC3)c2c1Cl (single isomer, unassigned) | 0.015 (≈ 0.041 µM) | 0.015 (≈ 0.041 µM) | 0.015 (≈ 0.041 µM) | 0.015 (≈ 0.041 µM) | 0.015 (≈ 0.041 µM) |  | 0.015 (≈ 0.041 µM) | 0.015 (≈ 0.041 µM) | 0.015 (≈ 0.041 µM) | 0.015 (≈ 0.041 µM) | 0.015 (≈ 0.041 µM) | 5200 | 36 | 3.6 | 2.1 | 
C[C@@H]1[C@@H](N)CN1c1c(F)cc2c(=O)c(C(=O)O)cn3c2c1OC[C@@H]3C | 0.5 (≈ 1.44 µM) | 0.12 (≈ 0.345 µM) | 0.25 (≈ 0.72 µM) | 0.06 (≈ 0.173 µM) | 0.5 (≈ 1.44 µM) | 4 (≈ 11.5 µM) | 0.25 (≈ 0.72 µM) | 0.25 (≈ 0.72 µM) | 1 (≈ 2.88 µM) | 0.25 (≈ 0.72 µM) | 0.12 (≈ 0.345 µM) |  | 53 | 46.1 | 50 | 
C[C@@H]1[C@@H](N)CN1c1c(F)cc2c(=O)c(C(=O)O)cn(C3CC3)c2c1F (stereo in doubt; 22) |  |  |  |  |  |  |  |  |  |  |  |  |  |  |  | MIC (Bacillus cereus): 0.06 µg/mL (≈ 0.172 µM); MIC (Bacillus subtilis): 0.03 µg/mL (≈ 0.0859 µM); MIC (Enterobacter cloacae): 0.03 µg/mL (≈ 0.0859 µM); MIC (Klebsiella pneumoniae): 0.03 µg/mL (≈ 0.0859 µM); ED50 (Pseudomonas aeruginosa [1]): 22 mg/kg; ED50 (Staphylococcus aureus [2]): 9 mg/kg; ED50 (Escherichia coli [3]): 2 mg/kg; MIC (Proteus vulgaris): 0.06 µg/mL (≈ 0.172 µM); MIC (Pseudomonas aeruginosa [4]): 0.25 µg/mL (≈ 0.716 µM); MIC (Staphylococcus aureus [5]): 0.06 µg/mL (≈ 0.172 µM); MIC [6]: 0.06 µg/mL (≈ 0.172 µM); MIC (Enterococcus faecalis): 0.25 µg/mL (≈ 0.716 µM); MIC (Escherichia coli [7]): 0.015 µg/mL (≈ 0.0429 µM); MIC (Morganella morganii): 0.03 µg/mL (≈ 0.0859 µM)
C[C@H]1COc2c(N3CCN(C)CC3)c(F)cc3c(=O)c(C(=O)O)cn1c23.C[C@H]1COc2c(N3CCN(C)CC3)c(F)cc3c(=O)c(C(=O)O)cn1c23.O [LEVOFLOXACIN] | 0.25 | 0.03 | 0.03 | 0.03 | 0.5 | 0.5 | 0.25 | 0.12 | 0.25 |  | 0.03 | 10200 | 109 | 14 | 5 | 

Second part, led by results:

MIC (Bacillus cereus; [9]) [µg/mL] | MIC (Bacillus subtilis; [10]) [µg/mL] | MIC (Enterobacter cloacae; [11]) [µg/mL] | MIC (Klebsiella pneumoniae; [12]) [µg/mL] | MIC (Proteus vulgaris; [16]) [µg/mL] | MIC (Pseudomonas aeruginosa [4]; [17]) [µg/mL] | MIC (Staphylococcus aureus [5]; [18]) [µg/mL] | MIC [6, 19] [µg/mL] | MIC (Enterococcus faecalis; [20]) [µg/mL] | MIC (Escherichia coli [7]; [21]) [µg/mL] | MIC (Morganella morganii; [22]) [µg/mL] | AUC [8] [ng·h/mL] | SMILES | ED50 (Pseudomonas aeruginosa [1]; [13]) [mg/kg] | ED50 (Staphylococcus aureus [2]; [14]) [mg/kg] | ED50 (Escherichia coli [3]; [15]) [mg/kg] | further results
0.12 (≈ 0.285 µM) | 0.06 (≈ 0.142 µM) | 0.06 (≈ 0.142 µM) | 0.06 (≈ 0.142 µM) | 0.5 (≈ 1.19 µM) | 0.5 (≈ 1.19 µM) | 0.12 (≈ 0.285 µM) | 0.12 (≈ 0.285 µM) | 1 (≈ 2.37 µM) | 0.06 (≈ 0.142 µM) | 0.25 (≈ 0.593 µM) |  | C[C@@H]1[C@@H](N)CN1c1c(F)cc2c(=O)c(C(=O)O)cn(-c3ccc(F)cc3F)c2c1F | 98 | 11.2 | 3 | 
 | 0.015 (≈ 0.0429 µM) | 0.015 (≈ 0.0429 µM) | 0.015 (≈ 0.0429 µM) |  |  | 0.015 (≈ 0.0429 µM) | 0.015 (≈ 0.0429 µM) |  | 0.015 (≈ 0.0429 µM) | 0.015 (≈ 0.0429 µM) | 21800 | C[C@H]1[C@H](N)CN1c1c(F)cc2c(=O)c(C(=O)O)cn(C3CC3)c2c1F (single isomer, unassigned) | 18 | 3.5 | 1 | 
